Measured values published in ChEMBL document CHEMBL1128606, “Nucleosides and nucleotides. 141. Chemical stability of a new antitumor nucleoside, 2'-C-cyano-2'-deoxy-1-beta-D-arabino-pentofuranosylcytosine in alkaline medium: formation of 2'-C-cyano-2'-deoxy-1-beta-D-ribo-pentofuranosylcytosine and its antitumor activity” (J Med Chem, 1995).

How the values were obtained:
[1] = Kinetic parameter of epimerization at a salt concentration (0.01 M) of in Tris.HCl buffer(pH 9.0) and 37 degree C (or )in RMPI 1640 cell culture medium containing 10%FCS; assay type: ADME, cell-based; conditions: rmpi 1640, pH 9
How it was run: (§1)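 Starting nucleoside (3 mg, 0.012 mmol) in 1 mL Tris-HCl (pH 7.5–10.3; 10 mM unless salt varied to 0.01–1 M at pH 9.0) or RPMI 1640 with 10% FCS, 37 °C. Timed samples analyzed by C-18 HPLC, 2.5% aqueous MeOH, 254 nm; peak areas corrected by ε. Rate constants k12, k21, k13, k23 obtained by nonlinear least-squares fit to compartment model; t1/2 reported.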

[2] = Kinetic parameter of epimerization at a salt concentration (0.1 M) of in Tris.HCl buffer(pH 9.0) and 37 degree C (or )in RMPI 1640 cell culture medium containing 10%FCS; assay type: ADME, cell-based; conditions: rmpi 1640, pH 9; how it was run: as §1
[3] = Kinetic parameter of epimerization at a salt concentration (1 M) of in Tris.HCl buffer(pH 9.0) and 37 degree C (or )in RMPI 1640 cell culture medium containing 10%FCS; assay type: ADME, cell-based; conditions: rmpi 1640, pH 9; how it was run: as §1
[4] = Kinetic parameter of epimerization in Tris.HCl buffer at a pH 10.0 (or )in RMPI 1640 cell culture medium containing 10%FCS; assay type: ADME, cell-based; conditions: rmpi 1640, pH 10; how it was run: as §1
[5] = Kinetic parameter of epimerization in Tris.HCl buffer at a pH 7.5 (or )in RMPI 1640 cell culture medium containing 10%FCS; assay type: ADME, cell-based; conditions: rmpi 1640, pH 7.5; how it was run: as §1
[6] = Kinetic parameter of epimerization in Tris.HCl buffer at a pH 8.0 (or )in RMPI 1640 cell culture medium containing 10%FCS; assay type: ADME, cell-based; conditions: rmpi 1640, pH 8; how it was run: as §1
[7] = Kinetic parameter of epimerization in Tris.HCl buffer at a pH 9.0 (or )in RMPI 1640 cell culture medium containing 10%FCS; assay type: ADME, cell-based; conditions: rmpi 1640, pH 9; how it was run: as §1
[8] = Kinetic parameter of epimerization in Tris.HCl buffer at a pH 9.6 (or )in RMPI 1640 cell culture medium containing 10%FCS; assay type: ADME, cell-based; conditions: rmpi 1640, pH 9.6; how it was run: as §1
[9] = Kinetic parameter of epimerization in Tris.HCl buffer at a pH 10.0(or )in RMPI 1640 cell culture medium containing 10%FCS; assay type: ADME, cell-based; conditions: rmpi 1640, pH 10; how it was run: as §1
[10] = Degradation of CNDAC at 0.01 M concentration in Tris-degrees C; assay type: ADME; conditions: Tris buffer; how it was run: as §1
[11] = Degradation of CNDAC at 0.1 M concentration in Tris-degrees C; assay type: ADME; conditions: Tris buffer; how it was run: as §1
[12] = Degradation of CNDAC at 10 pH in Tris-degrees C; assay type: ADME; conditions: Tris buffer, pH 10; how it was run: as §1
[13] = Degradation of CNDAC at 7.5 pH in Tris-degrees C; assay type: ADME; conditions: Tris buffer, pH 7.5; how it was run: as §1
[14] = Degradation of CNDAC at 8 pH in Tris-degrees C; assay type: ADME; conditions: Tris buffer, pH 8; how it was run: as §1
[15] = Degradation of CNDAC at 9 pH in Tris-degrees C; assay type: ADME; conditions: Tris buffer, pH 9; how it was run: as §1
[16] = Degradation of CNDAC at 9.6 pH in Tris-degrees C; assay type: ADME; conditions: Tris buffer, pH 9.6; how it was run: as §1
[17] = test system: MKN-74; assay: In Vitro cell growth inhibitory activity of CNDAC Stomach Carcinoma MKN-74 (1*10e3) cell lines on 20-min exposure; assay type: functional, cell-based, Homo sapiens
How it was run: (§2)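 MTT assay. Cells seeded (WiDr 5×10^2, SBC-5 2.5×10^2, MKN-74 1×10^3 per well), 24 h preincubation at 37 °C, 5% CO2. Graded drug concentrations added in tetraplicate for 20 min or 48 h, then washed three times with medium and cultured to 6 days from drug addition. MTT 1 mg/mL for 4 h, DMSO solubilization, A540. IC50 read graphically from dose-response curve.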

[18] = test system: MKN-74; assay: In Vitro cell growth inhibitory activity of CNDAC Stomach Carcinoma MKN-74 (1*10e3) cell lines on 48-h exposure; assay type: functional, cell-based, Homo sapiens; how it was run: as §2
[19] = test system: Mus musculus; assay: In vivo antileukemic activity of CNDAC against P388 mouse leukemic cells by ip administration of dose 100 (mg/kg/day); assay type: functional
How it was run: (§3)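 Female CDF1 mice, 6 weeks old (n = 6), implanted ip with 1×10^6 viable P388 cells maintained by weekly ip passage in DBA/2 mice. Drug in saline (0.1 mL/10 g body weight) given ip on days 1–5. T/C is treated vs untreated median survival time. Weight change is day 7 minus day 1 average.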

[20] = test system: Mus musculus; assay: In vivo antileukemic activity of CNDAC against P388 mouse leukemic cells by ip administration of dose 200 (mg/kg/day); assay type: functional; how it was run: as §3
[21] = test system: Mus musculus; assay: In vivo antileukemic activity of CNDAC against P388 mouse leukemic cells by ip administration of dose 50 (mg/kg/day); assay type: functional; how it was run: as §3
[22] = test system: Mus musculus; assay: In vivo antileukemic activity of CNDAC against P388 mouse leukemic cells by ip administration of dose 25 (mg/kg/day); assay type: functional; how it was run: as §3
[23] = test system: SBC-5; assay: In Vitro cell growth inhibitory activity of CNDAC against Small Cell Lung Carcinoma-5 (2.5*10e2) cells on 20-min exposure; assay type: functional, cell-based; conditions: Homo sapiens, SBC-5, 20 min; how it was run: as §2
[24] = test system: SBC-5; assay: In Vitro cell growth inhibitory activity of CNDAC against Small Cell Lung Carcinoma-5 (2.5*10e2) cells on 48-h exposure; assay type: functional, cell-based, Homo sapiens; how it was run: as §2
[25] = test system: WiDr; assay: In Vitro cell growth inhibitory activity of CNDAC against Human Colon Carcinoma WiDr 5*10e2 cells on 20- min exposure; assay type: functional, cell-based; how it was run: as §2
[26] = test system: WiDr; assay: In Vitro cell growth inhibitory activity of CNDAC against Human Colon Carcinoma WiDr 5*10e2 cells on 48-h exposure; assay type: functional, cell-based; how it was run: as §2
[27] = Degradation of CNDAC at 1 M concentration in Tris-degrees C; assay type: ADME; conditions: Tris buffer; how it was run: as §1

What does the source list for N#C[C@H]1[C@H](O)[C@@H](CO)O[C@H]1n1ccc(N)nc1=O (stereo in doubt; form 1) [TAS-109]?
K12 [1]: 0.88 h⁻¹; K13+K23 [1]: 0.09 h⁻¹; K21 [1]: 0.6 h⁻¹; K12 [2]: 1.88 h⁻¹; K13+K23 [2]: 0.19 h⁻¹; K21 [2]: 1.16 h⁻¹; K12 [3]: 2.31 h⁻¹; K13+K23 [3]: 0.3 h⁻¹; K21 [3]: 1.35 h⁻¹; K12 [4]: 6.18 h⁻¹; K13+K23 [4]: 0.69 h⁻¹; K12 [5]: 0.062 h⁻¹; K13+K23 [5]: 0.009 h⁻¹; K21 [5]: 0.037 h⁻¹; K12 [6]: 0.22 h⁻¹; K13+K23 [6]: 0.02 h⁻¹; K21 [6]: 0.14 h⁻¹; K12 [7]: 0.88 h⁻¹; K13+K23 [7]: 0.09 h⁻¹; K21 [7]: 0.6 h⁻¹; K12 [8]: 2.14 h⁻¹; K13+K23 [8]: 0.26 h⁻¹; K21 [8]: 1.41 h⁻¹; K21 [9]: 4.07 h⁻¹; half-life [10]: 60 min; half-life [11]: 30 min; half-life [12]: 8.4 min; half-life [13]: 2280 min; half-life [14]: 240 min; half-life [15]: 60 min; half-life [16]: 27 min; IC50 [17]: 24.9 µM; IC50 ([18]; Homo sapiens, MKN-74, 48 h): 150 nM; T/C [19]: 311%; T/C [20]: 333%; T/C [21]: 300%; T/C [22]: 300%; Weight change [22]: 0.3 g; IC50 [23]: 7.14 µM; IC50 ([24]; Homo sapiens, SBC-5, 48 h): 222 nM; IC50 [25]: 16.5 µM; IC50 ([26]; Homo sapiens, WiDr, 48 h): 157 nM; half-life [27]: 21 min

Which IC50 [17] does the source give for N#C[C@H]1[C@H](O)[C@@H](CO)O[C@H]1n1ccc(N)nc1=O (stereo in doubt; form 2) [TAS-109] here?
Its IC50 is 265 µM.

What about the IC50 ([18]; mkn-74) of the same molecule?
Its IC50 is 206 nM.

What about the T/C [19] of the same molecule?
Its T/C is 180%.

What about the Weight change [19] of the same molecule?
Its Weight change is 0.7 g.

What about the T/C [20] of the same molecule?
Its T/C is 203%.

And the Weight change [20]?
Its Weight change is 0.9 g.

What about the T/C [21] of the same molecule?
The T/C was 164%.

What about the Weight change [21] of the same molecule?
The Weight change was 0.9 g.

What about the T/C [22] of the same molecule?
Its T/C is 138%.

What about the Weight change [22] of the same molecule?
Its Weight change is 1.6 g.

And the IC50 [23]?
Its IC50 is 7.14 µM.

What about the IC50 ([24]; sbc-5) of the same molecule?
The IC50 was 367 nM.

What about the IC50 [25] of the same molecule?
Its IC50 is 16.5 µM.

And the IC50 ([26]; widr)?
Its IC50 is 306 nM.
